This is a sample that favours compounds with a hit; in the whole collection about 2.5% have one here.
OX1R antag-1: OX1R (HCRTR1) antagonists, primary screen, fluorescence, CHO/OX1R cells, Fluo-8 calcium, orexin A; Fluo-8 calcium fluorescence; inhibition, % at 5 µM; 0.43% of 330,000 active; AID 434989, 2010;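 active means inhibition above its plate's threshold, mean inhibition of all tested compounds on the plate plus 3 SD, cut at about 37% in these data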;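 further: 0% = orexin A challenge wells and 100% = SB-334867-A antagonist wells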
zfTRPN1 agonist: zebrafish TRPN1 channel agonists, primary screen, cell-based, HEK293, calcium fluorescence; HEK293 zebrafish TRPN1-YFP, Fluo-8 calcium fluorescence; 100% = response to 87 µM carbachol; activation, % at 3 µM; 0.18% of 220,000 active;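 active means activation above its plate's cutoff, the mean activation of test wells on that plate plus 3 SD, cut at about 19% in these data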;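 further: 0% = DMSO alone and 100% = 87 µM carbachol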
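Assay system: Zebrafish TRPN1-YFP in HEK293 cells | Incubation: Dye loading 1 h at 37 °C, then 30 min room temperature | Measured by: Kinetic Fluo-8 fluorescence, ex 470-495, em 515-575 nm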
TRPML3 ag: human TRPML3 channel agonists, primary screen, cell-based, HEK293 TRPML3-YFP, Fluo-8 calcium fluorescence, 3 µM; Mucolipin-3 (Homo sapiens), Q8TDD5; AID 1448, 2008; 100% = the carbachol control signal; 0.29% of 220,000 active; activation, % at 3 µM;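 active means activation above its plate's cutoff, the mean activation of the plate's test wells plus 3 SD, cut at about 12% in these data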;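 further: 0% = DMSO only wells and 100% = carbachol wells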
Target sequence (Q8TDD5 whole entry, looked up): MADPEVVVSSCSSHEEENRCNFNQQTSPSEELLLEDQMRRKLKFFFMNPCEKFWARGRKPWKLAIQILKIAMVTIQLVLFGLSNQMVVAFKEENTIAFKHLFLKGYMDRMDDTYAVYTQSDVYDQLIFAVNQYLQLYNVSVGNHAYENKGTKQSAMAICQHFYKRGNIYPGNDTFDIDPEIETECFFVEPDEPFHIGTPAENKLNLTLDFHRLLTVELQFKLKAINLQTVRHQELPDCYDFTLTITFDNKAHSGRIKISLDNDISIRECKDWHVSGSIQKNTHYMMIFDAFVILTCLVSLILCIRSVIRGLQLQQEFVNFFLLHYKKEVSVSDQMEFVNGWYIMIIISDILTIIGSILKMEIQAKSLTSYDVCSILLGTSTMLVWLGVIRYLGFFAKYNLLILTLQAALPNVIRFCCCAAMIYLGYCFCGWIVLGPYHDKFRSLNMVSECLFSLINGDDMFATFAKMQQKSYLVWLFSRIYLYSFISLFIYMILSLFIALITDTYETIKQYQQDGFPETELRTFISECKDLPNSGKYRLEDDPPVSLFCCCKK
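Material: TRPML3-YFP stable HEK293 cells | Dosing: One concentration, 3 µM nominal, 0.3% DMSO | Timing: 125 s total fluorescence read per well | Technique: Fluo-8 calcium dye fluorescence, ex 470-495, em 515-575 nm | Measure: Percent activation from peak-to-basal fluorescence ratio, scaled between DMSO and carbachol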
OX1R antag-2: antagonists of human orexin 1 receptor (OX1R); inhibition, % at 6.6 µM; OX1R-expressing cells, FRET antagonist read-out; 1.8% of 330,000 active; in the data active means inhibition mostly above about 38%, no sharp cut-off; inactive means mostly below about 40%;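 further: 0% = agonist challenge alone and 100% = reference antagonist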
CHO parental Ca: ATP-evoked calcium signal inhibitors, parental CHO, primary screen, counter-screen for OX1R antagonist project, cell-based, fluorescence, Fluo-8 calcium dye. AID 463079, 2010. 0.63% of 330,000 active. inhibition, % at 5.6 µM. parental CHO-K1, ATP-induced calcium, Fluo-8 fluorescence;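 active means inhibition above that plate's mean sample inhibition plus 3 SD, cut at about 26% in these data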;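 further: 0% = ATP-challenged DMSO wells and 100% = DMSO wells without ATP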
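Test system: parental CHO cells; detection: calcium-sensitive Fluo-8 fluorescence; evaluation: percent inhibition of calcium signal; also added: ATP as calcium-mobilizing challenge; repeats: one well per compound; control set: ATP-challenged DMSO wells low, unchallenged DMSO wells high; compound: single nominal dose of 5.6 µM per compound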
* hit, by the source's call; nt = no result given.

SMILES | OX1R antag-1 | zfTRPN1 agonist | TRPML3 ag | OX1R antag-2 | CHO parental Ca
CN(C)c1ccc(C(CNS(=O)(=O)c2ccc([N+](=O)[O-])cc2)N2CCCC2)cc1 (stereo not given) | -32 | nt | nt | 71* | -15
COC(=O)c1ccc(CSc2nc3ccccc3c(=O)n2Cc2ccco2)o1 | 50* | -2 | 0 | 15 | 37*
Cc1[nH]c2ccccc2c1SCC(=O)O | -9 | -1 | 1 | 14 | -11
Cc1cc(=O)n(C)c(=O)n1CCCCCCOc1ccc([N+](=O)[O-])cc1 | -12 | 2 | 2 | 6 | -4
Clc1ccc(C(Cn2ccnc2)OCc2c(Cl)cccc2Cl)c(Cl)c1 (stereo not given) | 19 | nt | nt | 26 | 60*
CN1c2ccsc2C(O)=C(C(=S)Nc2ccc(F)c(Cl)c2)S1(=O)=O | -5 | 0 | 0 | 50* | -11
Cc1ccc(NC(=O)[C@@H]2CCCN2S(=O)(=O)c2ccc(Cl)cc2)cc1 | 16 | nt | nt | 48* | -9
Cc1cccc(NS(=O)(=O)c2ccc(C3CCCCC3)cc2)c1 | 51* | -1 | 0 | 0 | 48*
O=C(COc1cc2oc(=O)cc(-c3ccccc3)c2cc1Cl)NCCN1CCOCC1 | 7 | nt | nt | 49* | -14
Cc1cc(NC(=O)Nc2ccc(Cl)c(Cl)c2)no1 | 41 | nt | nt | 29 | 82*
Cc1ccc(N)c([N+](=O)[O-])c1 | -12 | nt | nt | 8 | -6
CCn1nc(C)cc1C(=O)Sc1cccc(Br)c1 | 3 | 0 | 1 | 1 | 6
OC(CNCCc1ccc(C(F)(F)F)cc1)COc1ccc2ccccc2c1 (stereo not given) | 15 | -1 | 1 | -5 | 48*
COc1cc(C(=S)N2CCOCC2)ccc1OC(=O)c1cc([N+](=O)[O-])c(C)c([N+](=O)[O-])c1 | -10 | 0 | 0 | 7 | -10
Cc1ccc(O)c(NC(=S)NC(=O)Cc2ccc(Cl)cc2)c1 | 107* | nt | nt | -13 | 99*
Nc1c(C(=O)C2CC2)sc2nc(-c3ccccc3)cc(C(F)(F)F)c12 | 21 | 1 | 2 | 0 | 9
CC[N+]1=C(C)C(C)(C)c2cc(C)ccc21 | 70* | 11 | 4 | 43 | 64*
O=C(NCCCn1ccnc1)/C(=C/c1ccccc1)NC(=O)c1ccccc1 | -2 | 1 | 1 | 15 | 12
Cc1ccc2c(c1)N(C(=O)CCC(=O)NC1CCC(C)CC1)CCO2 (stereo not given) | -22 | nt | nt | 43* | -8
Cc1cc(C(=O)CN2C(=O)NC(CC(C)C)C2=O)c(C)n1C1CC1 (stereo not given) | -19 | nt | nt | 5 | -16
O=C(Nc1ccccc1Cc1ccccc1)c1ccccc1NS(=O)(=O)c1ccc(Cl)s1 | 28 | 19* | 5 | 77* | 24
COc1cc(/C=C2\SC(=N)N(c3ccc(F)cc3)C2=O)ccc1O | 15 | 3 | 2 | 38 | -10
O=C(Nc1ccc(OCC(F)(F)C(F)F)c(C(F)(F)F)c1)c1ccccc1O | 66* | 11 | 2 | 85* | 72*
O=C(Nc1ccc(F)c(Cl)c1)C1CC2CCC1C2 (stereo not given) | -16 | nt | nt | 14 | -21
COC(/C(=N/O)c1ccc(Cl)cc1)c1ccccc1 (stereo not given) | 13 | nt | nt | 31 | 60*
SMILES | OX1R antag-1 | zfTRPN1 agonist | TRPML3 ag | OX1R antag-2 | CHO parental Ca
O=C(Nc1ccc(Cl)c(Cl)c1)Oc1ccc(NC(=O)c2ccco2)cc1 | 38 | 3 | 1 | 32 | 42*
CCCOc1nc2c(c(=O)n(C)c(=O)n2C)n1Cc1cccc2ccccc12 | 68* | 0 | 0 | 15 | 39*
Cc1ccc(OCC(=O)Nc2nnc(S(=O)(=O)N3CCC(C)CC3)s2)cc1 | -6 | nt | nt | 12 | -5
CN(C)c1ccc(C(=O)c2ccccc2C(=O)O)c(O)c1 | -15 | 1 | 0 | 12 | 3
CCOc1ccccc1NC(=O)N1CCCC1C(=O)Nc1ccc(NC(C)=O)cc1 (stereo not given) | -15 | 1 | 0 | 3 | -11
Cc1cccc(NC(=O)CNC(=O)c2cccc(S(=O)(=O)NCc3cccs3)c2)c1C | -5 | nt | nt | 8 | -27
Cc1cccc(C)c1NC(=O)COC(=O)c1c2c(nc3ccccc13)/C(=C\c1ccc3c(c1)OCO3)CCC2 | 45 | 135* | 40* | 39 | 38
Cc1ccc(CNC(=O)CN(C)S(=O)(=O)c2cccc3nsnc23)cc1 | -19 | 2 | 0 | 71* | -21
COc1cc(C(=S)N2CCOCC2)ccc1OC(=O)c1ccccc1[N+](=O)[O-] | 9 | nt | nt | 61* | -9
Cc1ccc(N2CC(NC(=O)C(=O)c3c[nH]c4ccccc34)CC2=O)cc1C (stereo not given) | -13 | nt | nt | 8 | -8
COc1ccccc1Cn1c(=S)[nH]c2cc(C(=O)NCCN(C)C)ccc2c1=O | -9 | nt | nt | -3 | -15
O=C(c1cc(COc2cccc(C(F)(F)F)c2)on1)N1CCC(c2ccncc2)CC1 | 31 | nt | nt | 22 | 60*
O=C(Cn1cc([N+](=O)[O-])ccc1=O)NCc1ccc(Cl)cc1Cl | -8 | nt | nt | 19 | -6
CCCCN(CCCC)c1ccc(C(=O)c2ccccc2C(=O)O)c(O)c1 | 78* | 2 | 1 | 18 | 94*
COc1ccc(NC(=O)c2cc(-c3ccccc3Cl)on2)cc1 | 5 | nt | nt | 17 | -7
Cc1ccc(S(=O)(=O)/N=C(/Nc2ccc([N+](=O)[O-])cc2[N+](=O)[O-])c2ccccc2)cc1 | 13 | nt | nt | 52* | 13
COc1ccc(OC)c(-n2c(SCC(=O)N3CCc4ccccc43)nc3c(c2=O)SCC3)c1 | -18 | -1 | 0 | 39* | -12
O=S(=O)(Oc1ccc(Cl)cc1)c1cccc2cccnc12 | -21 | -2 | -1 | 20 | 6
CCOC(=O)c1ccc(NS(=O)(=O)c2cc(C)ccc2OC)cc1 | -20 | 0 | 0 | 9 | 24*
CN1CCN(CCCNC(=O)Nc2ccc([N+](=O)[O-])cc2)CC1 | 0 | nt | nt | 12 | 6
CC(C)N1CCc2c(sc(NC(=O)c3ccc([N+](=O)[O-])o3)c2C(N)=O)C1 | -9 | nt | nt | 93* | -11
COc1ccc(NC2=NCCCCC2)cc1 | -17 | nt | nt | 4 | 4
CN(C(=O)COC(=O)c1cc([N+](=O)[O-])ccc1Cl)c1ccccc1 | -12 | nt | nt | 66* | -20

Compound activity deposited in PubChem BioAssay by The Scripps Research Institute Molecular Screening Center.
